Screens from PubChem.
Shown are actives, neighbours in structure and some others; about 2.4% of the full set was active somewhere.
NPY Y2 blocker – NPY-Y2 (human) receptor antagonism; hit rate 0.99% among 140,000; AID 793; NPY-Y2 expressing cells, antagonist mode; P49146; inhibition, % at 2.7 µM; in the data active = inhibition above about 17%
S1P4 agonist – activates the human S1P4 receptor | O95977 | hit rate 0.35% among 220,000 | AID 1509 | activation, % at 4.98 µM | S1P4-expressing cell line, agonist reporter assay; in the data active = activation above about 11%
NPY1 pot ag – potentiates or activates human NPY-Y1 receptor. hit rate 0.37% among 220,000. activation, % at 3.6 µM. P25929. NPY-Y1 expressing cells, potentiator/agonist activation; in the data active = activation above about 33%, passing the limit was not always enough;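 note: cells stimulated with NPY at EC10 then isoproterenol at EC100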
NPY2 pot ag – potentiates or activates human NPY-Y2 receptor | P49146 | AID 1359 | activation, % at 3.6 µM | cells expressing NPY-Y2, potentiator/agonist read-out | hit rate 0.45% among 220,000; in the data active = activation above about 27%;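 note: cells stimulated with NPY near EC25 plus isoproterenol at EC100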
NPY Y1 blocker – antagonists of human neuropeptide Y receptor Y1. P25929. HEK293-CNG Y1 cells, membrane potential fluorescence; NPY at EC95, then isoproterenol. inhibition, % at 3.6 µM. hit rate 1% among 200,000. AID 1040;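 active = inhibition above the campaign mean inhibition of all tested compounds plus 3 SD, cut at about 20% in these data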
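Material: HEK293 cells with Y1 receptor plus CNG channel; times: compound incubation 1 h at room temperature, readout 45 min post-stimulation; signal: fluorescence, membrane potential probe; read-out basis: fluorescence ratio normalized to % inhibition between controls; benchmarks: full-block control isoproterenol-only wells, zero-block control NPY plus isoproterenol wells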
S1P4 antag – blocks the human S1P4 receptor | O95977 | S1P4-expressing cells, antagonist mode, reporter read-out | inhibition, % at 4.98 µM | hit rate 0.26% among 220,000; in the data active = inhibition above about 29%
S1P4 agonist cf – confirmation of human S1P4 receptor agonists | hit rate 7% among 740 | S1P4 agonist cell-based reporter assay | activation, % at 4.98 µM | shares compounds with S1P4 agonist | AID 1523; in the data active = activation above about 12%
S1P1 agonist – counter-screen for S1P4 agonists: agonists of human S1P1. shares compounds with S1P4 agonist. S1P1 agonist cell-based assay, activation. activation, % at 4.98 µM. hit rate 4% among 740; in the data active = activation above about 21%
Target sequence (P21453 whole entry, looked up): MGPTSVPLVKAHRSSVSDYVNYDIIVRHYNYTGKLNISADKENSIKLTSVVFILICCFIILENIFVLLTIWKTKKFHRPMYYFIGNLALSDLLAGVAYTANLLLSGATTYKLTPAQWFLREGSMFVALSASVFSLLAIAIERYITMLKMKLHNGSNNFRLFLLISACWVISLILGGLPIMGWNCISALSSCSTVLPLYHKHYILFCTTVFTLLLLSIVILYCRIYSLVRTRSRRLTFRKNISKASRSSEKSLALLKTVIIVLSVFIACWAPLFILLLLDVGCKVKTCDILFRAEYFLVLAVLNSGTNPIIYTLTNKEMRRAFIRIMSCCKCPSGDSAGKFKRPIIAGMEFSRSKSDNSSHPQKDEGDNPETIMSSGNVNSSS
S1P4 antag cf – human S1P4 antagonism, confirmation | S1P4-expressing cell line, antagonist mode, reporter read-out | hit rate 71% among 520 | inhibition, % at 4.98 µM | shares compounds with S1P4 antag | AID 1524; in the data active = inhibition above about 30%
S1P1 antagonist – counter-screen for S1P4 antagonists: antagonists of human S1P1; inhibition, % at 4.98 µM; hit rate 37% among 520; AID 1564; cell-based S1P1 antagonist counterscreen, inhibition; shares compounds with S1P4 antag; in the data active = inhibition above about 40%;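 note: receptor stimulated with S1P near its EC80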
Hits are given with their value; - = inactive; . = no result shown.

SMILES	NPY Y2 blocker	S1P4 agonist	NPY1 pot ag	NPY2 pot ag	NPY Y1 blocker	S1P4 antag	S1P4 antag cf	S1P1 antagonist	others
Cc1ccc(NC(=O)CSc2ccccn2)cc1S(=O)(=O)N1CCOCC1	.	-	-	-	-	-	.	.
O=C(NCc1cccnc1)/C(=C\c1ccc(-c2ccc(Br)cc2)o1)S(=O)(=O)c1ccccc1	-	-	-	-	-	51.7	105.6	64.5
COc1ccccc1CC(=O)NCc1ccc2c(c1)OCO2	-	-	-	-	-	-	.	.
S=c1[nH]nc(-c2cc(-c3ccccc3)n[nH]2)n1/N=C/c1ccccc1	.	-	-	-	.	-	.	.
Cc1cc(C)nc(N/N=C/c2ccc(N3CCOCC3)cc2)n1	.	175	-	-	-	-	.	.	S1P4 agonist cf=21;S1P1 agonist=-
O=C1CCCCc2sc(Br)c([N+](=O)[O-])c2N1	.	-	-	-	.	80	102	66
Cn1c(-c2c(N)n(CCCc3ccccc3)c3nc4ccccc4nc23)nc2ccccc21	-	-	-	-	-	37	83	106
OC(c1cc(-c2ccc(Cl)cc2)nc2ccccc12)C1CCCCN1 (configuration not stated)	.	-	-	-	.	53.1	95.0	83.5
O=C(COC(=O)c1c2c(nc3ccccc13)CCN(Cc1ccccc1)C2)Nc1c(F)cccc1F	-	58	-	-	-	-	.	.	S1P4 agonist cf=-;S1P1 agonist=-
Cc1onc(-c2ccccc2Cl)c1C(=O)OCn1nnc2ccccc2c1=O	-	-	-	-	-	30	-	-
CCN(CC)CCN(CC(=O)N(C1CCCCC1)C1CCCCC1)C(=O)c1ccco1	.	-	-	-	-	-	.	.
Cc1cc(C)c(C)c(OCc2nc(-c3cccnc3)no2)c1	-	-	-	-	-	30	-	-
O=C(Cc1ccccc1[N+](=O)[O-])N1CCN(c2ccc(F)cc2)CC1	.	74	-	-	-	-	.	.	S1P4 agonist cf=-;S1P1 agonist=-
Cc1ccccc1OCC(=O)NCCc1nc2ccccc2[nH]1	-	-	-	-	-	-	.	.
COC(=O)[C@@]1(Cc2ccc(OC)cc2)[C@H]2c3cc(C(=O)N4CCCC4)n(CCO)c3C[C@H]2CN1C(=O)c1ccccc1	-	-	-	-	-	-	.	.
CC1=NNC(=O)/C1=C\c1cn(-c2ccccc2)nc1-c1ccccc1	.	-	-	-	-	35.6	116.4	55.3
COc1cccc(-n2c(C)nn(CCOc3ccccc3)c2=O)c1	.	-	-	-	-	-	.	.
CCOC(=O)C(=O)Nc1ccc(S(=O)(=O)Nc2ncccn2)cc1	-	-	-	-	-	-	.	.
C=CCn1c(Sc2ncc([N+](=O)[O-])s2)n[nH]c1=O	.	-	-	-	.	68.9	110.7	51.4
O=C(Cn1ncc(Cl)c(Cl)c1=O)N1CCN(S(=O)(=O)c2ccc3ccccc3c2)CC1	-	-	-	-	-	41	116	69
Cc1ccc(NC(=O)C2=C(c3ccccc3)S(=O)(=O)CCS2(=O)=O)cc1	.	-	56	55	-	45	108	-
CN(C)/C=C/C(=O)c1cnc(-c2ccccc2)s1	.	-	-	-	-	38	-	-
Cc1ccc(C(=O)N/C(=C\c2ccco2)C(=O)NCc2cccnc2)cc1	-	-	-	-	-	-	.	.
Oc1ccccc1C1CC(c2cccs2)=NC(c2cccc(Br)c2)N1 (configuration not stated)	.	-	-	-	-	30	43	-
N#CC(C#N)=C1C=CC=CN1/C(=C\c1ccco1)C(=O)c1ccccc1	-	-	-	-	-	66.2	116.5	119.1
CN(C)S(=O)(=O)c1ccc(C(=O)NCC(=O)N/N=C/c2ccco2)cc1	.	-	-	-	-	-	.	.
CC(C)(C)c1ccc(-n2nc(C(N)=O)c(O)cc2=O)cc1	.	-	-	-	-	-	.	.
O=C(/C=C/c1ccccc1[N+](=O)[O-])c1ccccc1Br	.	-	-	-	-	36	79	-
CCc1ccccc1NC(=S)/N=C(\N)Nc1nc(C)c2cc(C)ccc2n1	-	-	-	-	-	-	.	.
